Data on five compounds can be found in ChEMBL document CHEMBL2434944, “Novel acetamidothiazole derivatives: synthesis and in vitro anticancer evaluation” (Eur J Med Chem, 2013).

The term Ki denotes the dissociation constant of the complex between target and ligand, obtained from inhibition or displacement. A lower Ki goes with higher affinity.

In test [1] the test system is ACHN. Put plainly: Growth inhibition of human ACHN cells assessed as cell growth at 10^-5 M after 48 hrs by sulforhodamine B assay relative to control. The class given is functional. The note with it: read-out: Activity. Summed up:
(§1)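 NCI-60 single-dose screen at 10^-5 M. Cells grown in RPMI 1640 with 5% FBS and 2 mM L-glutamine, plated at 5,000–40,000 cells/well according to doubling time, and preincubated 24 h at 37°C, 5% CO2. Compound dissolved in DMSO and added. Exposure 48 h. Adherent cells fixed with cold TCA (10% final), suspension cells with 16% final TCA. Read-out is 0.4% SRB staining, dye solubilised in 10 mM Tris, absorbance at 515 nm. Percent growth is calculated against the time-zero plate and untreated control.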

In test [2] the test system is SK-MEL-2. Kind of test: Growth inhibition of human SK-MEL-2 cells assessed as cell growth at 10^-5 M after 48 hrs by sulforhodamine B assay relative to control. Type of test: functional. The note with it: SK-MEL-2, 48 h, read-out: Activity. Summed up:
as §1
(In general: In SRB staining, fixed cells bind dye roughly in proportion to their protein.)

Test [3] concerns MDA-MB-435. Put plainly: Growth inhibition of human MDA-MB-435 cells assessed as cell growth at 10^-5 M after 48 hrs by sulforhodamine B assay relative to control. The note with it: MDA-MB-435, 48 h, read-out: Activity. The class given is functional. Summed up:
as §1

For test [4], the system named is M14. Put plainly: Growth inhibition of human M14 cells assessed as cell growth at 10^-5 M after 48 hrs by sulforhodamine B assay relative to control. Particulars: M14, 48 h, read-out: Activity. The class given is functional. Summed up: as §1
Test [5] concerns Malme-3M. Kind of test: Growth inhibition of human MALME-3M cells assessed as cell growth at 10^-5 M after 48 hrs by sulforhodamine B assay relative to control. The class given is functional. The note with it: read-out: Activity. Summed up:
as §1

Test [6] deals with LOX IMVI. Put plainly: Growth inhibition of human LOXIMVI cells assessed as cell growth at 10^-5 M after 48 hrs by sulforhodamine B assay relative to control. The class given is functional. Particulars: read-out: Activity. Summed up:
as §1

Test [7] deals with U-251. Kind of test: Growth inhibition of human U251 cells assessed as cell growth at 10^-5 M after 48 hrs by sulforhodamine B assay relative to control. The class given is functional. The note with it: U-251, 48 h, read-out: Activity. Summed up: (§2)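 NCI-60 single-dose screen, 10^-5 M final. Cells grown in RPMI 1640 with 5% FBS and 2 mM L-glutamine, seeded at 5,000–40,000 cells/well by doubling time. Preincubated 24 h at 37°C, 5% CO2. Compound in DMSO, diluted in medium with gentamicin, then 48 h exposure. Fixed with cold TCA, SRB stained, A515 read. Percent growth vs untreated control, time-zero plate corrected.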

The test system of test [8] is SNB-75. Put plainly: Growth inhibition of human SNB75 cells assessed as cell growth at 10^-5 M after 48 hrs by sulforhodamine B assay relative to control. Type of test: functional. Particulars: SNB-75, 48 h, read-out: Activity. Summed up: as §1
Test [9] relates to HCT-15. Kind of test: Growth inhibition of human HCT15 cells assessed as cell growth at 10^-5 M after 48 hrs by sulforhodamine B assay relative to control. The class given is functional. The note with it: HCT-15, 48 h, read-out: Activity. Summed up: as §1
Test [10] has as its system HCT-116. Kind of test: Growth inhibition of human HCT116 cells assessed as cell growth at 10^-5 M after 48 hrs by sulforhodamine B assay relative to control. The note with it: HCT-116, 48 h, read-out: Activity. Type of test: functional. Summed up: as §1
Test [11] deals with COLO 205. Kind of test: Growth inhibition of human COLO205 cells assessed as cell growth at 10^-5 M after 48 hrs by sulforhodamine B assay relative to control. The class given is functional. The note with it: COLO 205, 48 h, read-out: Activity. Summed up:
as §1

Test [12] deals with NCI-H522. Put plainly: Growth inhibition of human NCI-H522 cells assessed as cell growth at 10^-5 M after 48 hrs by sulforhodamine B assay relative to control. The class given is functional. Particulars: NCI-H522, 48 h, read-out: Activity. Summed up:
as §1

In test [13] the test system is NCI-H226. Kind of test: Growth inhibition of human NCI-H226 cells assessed as cell growth at 10^-5 M after 48 hrs by sulforhodamine B assay relative to control. Type of test: functional. Particulars: NCI-H226, 48 h, read-out: Activity. Summed up:
as §1

Test [14] concerns A549. Kind of test: Growth inhibition of human A549 cells assessed as cell growth at 10^-5 M after 48 hrs by sulforhodamine B assay relative to control. The class given is functional. Particulars: A549, 48 h, read-out: Activity. Summed up: as §1
In test [15] the test system is SR. Put plainly: Growth inhibition of human SR cells assessed as cell growth at 10^-5 M after 48 hrs by sulforhodamine B assay relative to control. Type of test: functional. Particulars: read-out: Activity. Summed up:
as §2

Test [16] has as its system MOLT-4. Kind of test: Growth inhibition of human MOLT4 cells assessed as cell growth at 10^-5 M after 48 hrs by sulforhodamine B assay relative to control. The class given is functional. The note with it: MOLT-4, 48 h, read-out: Activity. Summed up:
as §1

In test [17] the test system is CCRF-CEM. Kind of test: Growth inhibition of human CCRF-CEM cells assessed as cell growth at 10^-5 M after 48 hrs by sulforhodamine B assay relative to control. The class given is functional. The note with it: read-out: Activity. Summed up:
as §1

Test [18] deals with T1, Leukotriene A-4 hydrolase (Homo sapiens, UniProt P09960).
T1 sequence (P09960 whole entry): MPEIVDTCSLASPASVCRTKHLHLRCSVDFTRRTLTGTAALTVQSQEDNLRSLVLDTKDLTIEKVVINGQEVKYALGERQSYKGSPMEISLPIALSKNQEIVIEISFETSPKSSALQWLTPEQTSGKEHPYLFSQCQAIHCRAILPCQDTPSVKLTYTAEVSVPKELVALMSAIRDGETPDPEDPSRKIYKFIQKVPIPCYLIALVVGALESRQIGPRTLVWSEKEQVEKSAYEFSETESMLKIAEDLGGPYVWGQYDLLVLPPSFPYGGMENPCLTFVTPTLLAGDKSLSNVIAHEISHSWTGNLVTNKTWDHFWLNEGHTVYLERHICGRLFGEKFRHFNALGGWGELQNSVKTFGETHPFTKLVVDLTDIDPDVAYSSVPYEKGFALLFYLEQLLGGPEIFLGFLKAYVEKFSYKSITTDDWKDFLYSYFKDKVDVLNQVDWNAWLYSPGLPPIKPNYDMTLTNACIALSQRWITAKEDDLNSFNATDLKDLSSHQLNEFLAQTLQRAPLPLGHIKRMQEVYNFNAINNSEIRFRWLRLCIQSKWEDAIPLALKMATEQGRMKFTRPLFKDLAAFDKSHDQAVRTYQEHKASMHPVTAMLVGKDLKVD
Kind of test: Inhibition of human leukotriene A-4 hydrolase.

The target of test [19] is Mitogen-activated protein kinase 1 (Homo sapiens, UniProt P28482). Kind of test: Inhibition of human MAPK1.
Sequence of Mitogen-activated protein kinase 1 (P28482 whole entry): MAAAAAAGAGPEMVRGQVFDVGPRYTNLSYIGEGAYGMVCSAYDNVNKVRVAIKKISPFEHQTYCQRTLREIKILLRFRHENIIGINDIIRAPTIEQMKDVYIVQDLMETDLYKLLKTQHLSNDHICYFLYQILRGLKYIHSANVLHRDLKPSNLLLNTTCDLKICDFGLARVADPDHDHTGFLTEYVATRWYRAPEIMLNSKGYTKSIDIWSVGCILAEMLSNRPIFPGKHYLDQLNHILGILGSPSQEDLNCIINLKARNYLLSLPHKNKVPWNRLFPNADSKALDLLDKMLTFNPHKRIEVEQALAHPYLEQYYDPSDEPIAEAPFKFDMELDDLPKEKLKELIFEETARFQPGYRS
The subject of test [20] is T47D. Put plainly: Growth inhibition of human T47D cells assessed as cell growth at 10^-5 M after 48 hrs by sulforhodamine B assay relative to control. Type of test: functional. Particulars: read-out: Activity. Summed up:
as §2

The subject of test [21] is BT-549. Kind of test: Growth inhibition of human BT549 cells assessed as cell growth at 10^-5 M after 48 hrs by sulforhodamine B assay relative to control. Type of test: functional. The note with it: BT-549, 48 h, read-out: Activity. Summed up:
as §1

A short description of test [22]: Growth inhibition of human Hs 578T cells assessed as cell growth at 10^-5 M after 48 hrs by sulforhodamine B assay relative to control. The class given is functional. The note with it: read-out: Activity. Summed up:
as §1

The test system of test [23] is MCF7. Kind of test: Growth inhibition of human MCF7 cells assessed as cell growth at 10^-5 M after 48 hrs by sulforhodamine B assay relative to control. Type of test: functional. Particulars: MCF7, 48 h, read-out: Activity. Summed up:
as §1

Test [24] has as its system DU-145. Put plainly: Growth inhibition of human DU145 cells assessed as cell growth at 10^-5 M after 48 hrs by sulforhodamine B assay relative to control. Type of test: functional. Particulars: DU-145, 48 h, read-out: Activity. Summed up:
as §1

For the compound `N=c1scc(-c2ccccc2)n1CC(=O)N1CCN(c2ccccc2)CC1`, the growth at 10 µM in test [1] was found to be 83.4%; in test [2], 104%; in test [3] it was 96.5%; in test [4], 101%; in test [5], 94.2%; in test [6] it was 90.7%. Moreover, the growth at 10 µM in test [7] came out at 91.2%; in test [8], 74.6%; in [9], 97%; in test [10] it was 107%; in test [11], 102%; in test [12], 85.1%. The growth at 10 µM came out at 93.7% in [13]; 90.3% in test [14]; 89.9% in test [15]; 99.6% in test [16]; 95.8% in [17]; 91.2% in [20]. Also, the growth at 10 µM in [21] is 95.5%; in test [22], 96.5%; in test [23] it was 95.3%; in test [24], 111%. Further, the inhibition constant Ki in test [18] was found to be 0.643 µM; in test [19], 1.73 µM.

Turning to `CC(=O)N1CCN(C(=O)Cn2c(-c3ccccc3)csc2=N)CC1`, the growth at 10 µM in [1] came to 89.5%; in [2], 108%; in [3], 105%; in [4] it was 97%; in [5] it was 141%; in test [6], 94.3%. In addition, the growth at 10 µM in test [7] stood at 96.9%; in [8] it was 67.7%; in test [9], 94.5%; in [10] it was 96.1%; in test [11], 99.8%; in [12], 81.3%. The growth at 10 µM in test [13] was determined as 88.8%; in [14], 96%; in test [15], 88.7%; in [16], 96.2%; in test [17] it was 103%; in test [20], 85.9%. In addition, the growth at 10 µM in test [21] turned out to be 98%; in test [22], 110%; in [23] it was 94.8%; in test [24], 112%. Also, the Ki is 2.59 µM in test [18] and 3.67 µM in [19].

Consider `N=c1scc(-c2ccc(Cl)cc2)n1CC(=O)N1CCOCC1`, for which the growth at 10 µM in test [1] amounted to 99.4%; in test [2] it was 107%; in test [3], 84.6%; in test [4], 92.2%; in test [5], 105%; in [6], 97.9%. Also, the growth at 10 µM amounted to 88.3% in test [7]; 75.3% in [8]; 89.9% in [9]; 87.4% in test [10]; 101% in test [11]; 79.5% in test [12]. Further, the growth at 10 µM came out at 94.4% in [13]; 84.6% in [14]; 72.7% in test [15]; 69.2% in test [16]; 91.3% in test [17]; 69.7% in [20]. Also, the growth at 10 µM in [21] worked out at 95.5%; in test [22], 105%; in test [23] it was 86.8%; in [24] it was 104%. For the same compound, the Ki in test [18] is 1.06 µM; in test [19], 9.18 µM.

For the compound `N=c1scc(-c2ccccc2)n1CC(=O)N1CCOCC1`, the growth at 10 µM amounted to 88% in test [1]; 106% in test [2]; 101% in test [3]; 100% in [4]; 102% in test [5]; 92% in [6]. For the same compound, the growth at 10 µM in [7] was 95.1%; in test [8], 59.4%; in test [9], 99.2%; in test [10] it was 98.6%; in [11], 107%; in [12], 94.2%. Also, the growth at 10 µM in [13] is 86.7%; in test [14], 102%; in test [15], 86.7%; in [16], 95.2%; in test [17], 98.6%; in test [20] it was 88.8%. Further, the growth at 10 µM in test [21] is 103%; in test [22] it was 101%; in test [23], 89.5%; in [24] it was 107%. Besides, the values for the inhibition constant Ki in [18] and in test [19] were 8.65 µM and 13.8 µM, respectively.

`Cc1ccc(-c2csc(=N)n2CC(=O)N2CCOCC2)cc1`: the growth at 10 µM was determined as 97.5% in test [1]; 111% in test [2]; 87.2% in test [3]; 110% in test [4]; 131% in test [5]; 92.8% in [6]. The growth at 10 µM in test [7] worked out at 91.8%; in test [8] it was 90.6%; in test [9] it was 98.1%; in test [10], 101%; in test [11], 113%; in [12] it was 93%. In addition, the growth at 10 µM in test [13] amounted to 94.3%; in test [14], 94.1%; in test [15] it was 96.2%; in [16] it was 99.7%; in [17], 101%; in [20] it was 97.4%. The growth at 10 µM turned out to be 99.3% in test [21], 118% in [22], 97.8% in test [23] and 108% in test [24]. For the same compound, the values for the Ki in [18] and in test [19] were 3.56 µM and 9.78 µM, respectively.
